In brackets after ≈: the same amount, converted by molar mass.
Columns and labels:
[1] = test system: Acinetobacter baumannii; test: Antibacterial activity against wild type Acinetobacter baumannii by broth microdilution method; assay type: functional
How it was run: (§1)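 MICs were determined by CLSI broth methods, except that organisms were grown in brain–heart–infusion medium. The panel comprised wild-type and resistant E. coli and A. baumannii strains, including 12 strains whose details are given by reference.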

[2] = test system: Escherichia coli; test: Antibacterial activity against quinolone resistance Escherichia coli isolate ELZ4251 harboring gyrA/parC mutant by CLSI M100-S17 protocol based method; assay type: functional
[3] = test system: Mus musculus; test: Volume of distribution at steady state in CD1 mouse plasma at 10 mg/kg, iv by LC-MS/MS analysis; assay type: ADME, organism-based; conditions: in vivo
[4] = test system: Acinetobacter baumannii; test: Antibacterial activity against wild type Acinetobacter baumannii ATCC BAA-747 by CLSI M100-S17 protocol based method; assay type: functional
[5] = test system: Acinetobacter baumannii; test: Antibacterial activity against carbapenem resistant Acinetobacter baumannii by broth microdilution method; assay type: functional; conditions: Acinetobacter baumannii; how it was run: as §1
[6] = test system: Acinetobacter baumannii; test: Antibacterial activity against fluoroquinolone resistant Acinetobacter baumannii isolate MMX2240 by CLSI M100-S17 protocol based method; assay type: functional
[7] = test system: Escherichia coli; test: Antibacterial activity against fluoroquinolone resistant Escherichia coli SKM18 by CLSI M100-S17 protocol based method; assay type: functional
[8] = test system: Escherichia coli; test: Selectivity ratio of MIC for wild type Escherichia coli ATCC 25922 in presence of HSA to MIC for wild type Escherichia coli ATCC 25922; assay type: functional
[9] = test system: Klebsiella pneumoniae; test: Antibacterial activity against wild type Klebsiella pneumoniae ATCC 35657 by CLSI M100-S17 protocol based method; assay type: functional
[10] = test system: Escherichia coli; test: Antibacterial activity against wild type Escherichia coli ATCC 25922 in presence of HSA by CLSI M100-S17 protocol based method; assay type: functional
[11] = test system: Escherichia coli; test: Antibacterial activity against wild type Escherichia coli by broth microdilution method; assay type: functional; how it was run: as §1
[12] = test system: Mus musculus; test: AUC (0 to 24 hrs) in CD1 mouse plasma at 10 mg/kg, iv by LC-MS/MS analysis; assay type: ADME, organism-based; set-up: time < 24 hr, dose 10 mg/kg, route intravenous; conditions: in vivo
How it was run: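 CD-1 mice given a single 10 mg/kg iv dose (n = 3), in either 10% DMSO plus 1% Tween 80 in pH 8.0 phosphate buffer or 20% (2-hydroxypropyl)-β-cyclodextrin in pH 4.0 citrate buffer; plasma exposure measured.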

[13] = test system: Escherichia coli; test: Antibacterial activity against beta-lactam resistant Escherichia coli by broth microdilution method; assay type: functional; conditions: Escherichia coli; for MIC: read-out: MIC; how it was run: as §1
[14] = test system: Escherichia coli; test: Antibacterial activity against aminoglycoside resistant Escherichia coli by broth microdilution method; assay type: functional; conditions: Escherichia coli; for MIC: read-out: MIC; how it was run: as §1
[15] = test system: Acinetobacter baumannii; test: Antibacterial activity against quinolone resistant Acinetobacter baumannii by broth microdilution method; assay type: functional; conditions: Acinetobacter baumannii; how it was run: as §1
[16] = Fraction unbound in mouse plasma at 1 uM by equilibrium dialysis method; assay type: ADME, cell-free
[17] = test system: Escherichia coli; test: Antibacterial activity against multidrug resistant Escherichia coli by broth microdilution method; assay type: functional; conditions: Escherichia coli; for MIC: read-out: MIC; how it was run: as §1
[18] = test system: Escherichia coli; test: Antibacterial activity against quinolone resistant Escherichia coli by broth microdilution method; assay type: functional; conditions: Escherichia coli; for MIC: read-out: MIC; how it was run: as §1
[19] = test system: Mus musculus; test: Terminal half life in CD1 mouse plasma at 10 mg/kg, iv by LC-MS/MS analysis; assay type: ADME, organism-based; conditions: in vivo
[20] = test system: Acinetobacter baumannii; test: Antibacterial activity against multidrug resistant Acinetobacter baumannii by broth microdilution method; assay type: functional; conditions: Acinetobacter baumannii; how it was run: as §1
[21] = test system: Escherichia coli; test: Antibacterial activity against wild type Escherichia coli ATCC 25922 by CLSI M100-S17 protocol based method; assay type: functional
[22] = test system: Acinetobacter baumannii; test: Antibacterial activity against aminoglycoside resistant Acinetobacter baumannii by broth microdilution method; assay type: functional; conditions: Acinetobacter baumannii; how it was run: as §1
[23] = test system: Acinetobacter baumannii; test: Antibacterial activity against beta-lactam resistant Acinetobacter baumannii by broth microdilution method; assay type: functional; conditions: Acinetobacter baumannii; how it was run: as §1
[24] = Inhibition of His tagged Escherichia coli ATCC 25922 DNA gyrase A expressed in Escherichia coli BL21 (DE3) pLysS cells assessed as reduction in enzyme-mediated supercoiling of relaxed plasmid DNA pNO1 after 30 mins in presence of biotinylated TFO1 by fluorescence assay
[25] = Inhibition of Escherichia coli DNA topoisomerase 4 assessed as reduction in decatenation activity using kinetoplast concatenated DNA as substrate after 30 mins by picogreen dye based fluorescence assay
[26] = test system: Escherichia coli; test: Antibacterial activity against Escherichia coli infected in cyclophosphamide treated neutropenic CD1 mouse septicemia model assessed as mouse survival at 20 mg/kg, iv dosed at 1 hr post infection followed by redosing at 5 hrs post infection measured at 96 hrs post infection relative to control; assay type: functional
How it was run: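 Female CD-1 mice were made neutropenic with cyclophosphamide ip, 150 mg/kg on day −4 and 100 mg/kg on day −1. […] Compound was given iv in 3% DMSO/saline at 1 and 5 h postinfection, n = 6 per group. Percent survival was scored at 96 h postinfection.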

`CN(C)Cc1cc2cc3c(cc2n1C)OCCc1c-3[nH]c(=O)c(C(=O)O)c1O` showed an MIC [1] of 0.25 to 16 µg/mL (≈ 0.652 to 41.7 µM), an MIC50 [1] of 2 µg/mL (≈ 5.22 µM) and an MIC90 [1] of 16 µg/mL (≈ 41.7 µM). For the same molecule, the MIC [2] was 1.6 µg/mL (≈ 4.17 µM), the Vdss [3] was 7.6 L/kg and the MIC [4] was 2 µg/mL (≈ 5.22 µM). It also gave an MIC50 [5] of 2 µg/mL (≈ 5.22 µM), an MIC90 [5] of 16 µg/mL (≈ 41.7 µM) and an MIC [6] of 3.9 µg/mL (≈ 10.2 µM). The MIC [7] was 1 µg/mL (≈ 2.61 µM), the Ratio [8] was 2 - 4 and the MIC [9] was 1 µg/mL (≈ 2.61 µM). For the same molecule, the MIC [10] was 2 µg/mL, the MIC50 [11] was 0.5 µg/mL (≈ 1.3 µM) and the MIC90 [11] was 2 µg/mL (≈ 5.22 µM). It also gave an AUC [12] of 2930 ng·h/mL, an MIC50 [13] of 0.5 µg/mL (≈ 1.3 µM) and an MIC90 [13] of 2 µg/mL (≈ 5.22 µM). For the same molecule, the MIC [13] was 0.25 to 8 µg/mL (≈ 0.652 to 20.9 µM), the MIC50 [14] was 0.5 µg/mL (≈ 1.3 µM) and the MIC90 [14] was 2 µg/mL (≈ 5.22 µM). For the same molecule, the MIC [14] was 0.25 to 8 µg/mL (≈ 0.652 to 20.9 µM), the MIC50 [15] was 2 µg/mL (≈ 5.22 µM) and the MIC90 [15] was 16 µg/mL (≈ 41.7 µM). It also gave a Fu [16] of 0.21, an MIC50 [17] of 0.5 µg/mL (≈ 1.3 µM) and an MIC90 [17] of 2 µg/mL (≈ 5.22 µM). It also gave an MIC [17] of 0.25 to 8 µg/mL (≈ 0.652 to 20.9 µM), an MIC50 [18] of 0.5 µg/mL (≈ 1.3 µM) and an MIC90 [18] of 2 µg/mL (≈ 5.22 µM). The MIC [18] was 0.25 to 8 µg/mL (≈ 0.652 to 20.9 µM), the “beta t1/2” value [19] was 3.1 h and the MIC50 [20] was 2 µg/mL (≈ 5.22 µM). For the same molecule, the MIC90 [20] was 16 µg/mL (≈ 41.7 µM), the MIC [21] was 1 µg/mL (≈ 2.61 µM) and the MIC50 [22] was 2 µg/mL (≈ 5.22 µM). For the same molecule, the MIC90 [22] was 16 µg/mL (≈ 41.7 µM), the MIC50 [23] was 2 µg/mL (≈ 5.22 µM) and the MIC90 [23] was 16 µg/mL (≈ 41.7 µM).

`CNCc1cc2c3c(ccc2n1C)-c1[nH]c(=O)c(C(=O)O)c(O)c1CCC3` showed an IC50 [24] of 1 µM, an MIC [7] of 6.3 µg/mL (≈ 17.1 µM) and an MIC [21] of over 12.5 µg/mL. It also gave an IC50 [25] of 27.9 µM.

Molecule `CCNCc1cc2cc3c(cc2n1C)CCCCc1c-3[nH]c(=O)c(C(=O)O)c1O` has an IC50 [24] of 0.8 µM, an MIC [7] of 3.1 µg/mL (≈ 7.84 µM) and an MIC [21] of 0.78 µg/mL (≈ 1.97 µM). For the same molecule, the IC50 [25] was 15.3 µM.

Work on `CCNCc1cc2cc3c(cc2n1C)Cc1c-3[nH]c(=O)c(C(=O)O)c1O` yielded an IC50 [24] of over 11.1 µM, an MIC [7] of over 62.5 µg/mL and an MIC [21] of over 62.5 µg/mL. For the same molecule, the IC50 [25] was over 11.1 µM.

Work on `CNCc1cc2cc3c(cc2n1C)CCCc1c-3[nH]c(=O)c(C(=O)O)c1O` yielded an MIC [2] of 0.8 µg/mL (≈ 2.18 µM), an MIC [4] of 1.6 µg/mL (≈ 4.35 µM) and an MIC [6] of 1.6 µg/mL (≈ 4.35 µM). For the same molecule, the IC50 [24] was 0.1 µM, the MIC [7] was 0.39 µg/mL (≈ 1.06 µM) and the Ratio [8] was 4 - 16. For the same molecule, the MIC [9] was 0.39 µg/mL (≈ 1.06 µM), the MIC [10] was 3.1 µg/mL and the MIC [21] was 0.39 µg/mL (≈ 1.06 µM). It also gave an IC50 [25] of 3.7 µM.

With `Cn1c(CN2CCCC2)cc2cc3c(cc21)OCCc1c-3[nH]c(=O)c(C(=O)O)c1O` the MIC50 [1] was 2 µg/mL (≈ 4.88 µM), the MIC90 [1] was 8 µg/mL (≈ 19.5 µM) and the MIC [2] was 3.1 µg/mL (≈ 7.57 µM). The MIC [4] was 3.9 µg/mL (≈ 9.53 µM), the MIC50 [5] was 2 µg/mL (≈ 4.88 µM) and the MIC90 [5] was 8 µg/mL (≈ 19.5 µM). It also gave an MIC ([5]; read-out: MIC) of 0.12 to 16 µg/mL (≈ 0.293 to 39.1 µM), an MIC [6] of 7.8 µg/mL (≈ 19.1 µM) and an MIC [7] of 1 µg/mL (≈ 2.44 µM). For the same molecule, the Ratio [8] was 2 - 4, the MIC [9] was 2 µg/mL (≈ 4.88 µM) and the MIC [10] was 3.9 µg/mL. For the same molecule, the MIC50 [11] was 0.5 µg/mL (≈ 1.22 µM), the MIC90 [11] was 1 µg/mL (≈ 2.44 µM) and the MIC50 [13] was 0.5 µg/mL (≈ 1.22 µM). It also gave an MIC90 [13] of 1 µg/mL (≈ 2.44 µM), an MIC [13] of 0.25 to 1 µg/mL (≈ 0.611 to 2.44 µM) and an MIC50 [14] of 0.5 µg/mL (≈ 1.22 µM). It also gave an MIC90 [14] of 1 µg/mL (≈ 2.44 µM), an MIC [14] of 0.25 to 1 µg/mL (≈ 0.611 to 2.44 µM) and an MIC50 [15] of 2 µg/mL (≈ 4.88 µM). For the same molecule, the MIC90 [15] was 8 µg/mL (≈ 19.5 µM), the MIC ([15]; read-out: MIC) was 0.12 to 16 µg/mL (≈ 0.293 to 39.1 µM) and the survival at 20 mg/kg [26] was 83%. For the same molecule, the Fu [16] was 0.18, the MIC50 [17] was 0.5 µg/mL (≈ 1.22 µM) and the MIC90 [17] was 1 µg/mL (≈ 2.44 µM). It also gave an MIC [17] of 0.25 to 1 µg/mL (≈ 0.611 to 2.44 µM), an MIC50 [18] of 0.5 µg/mL (≈ 1.22 µM) and an MIC90 [18] of 1 µg/mL (≈ 2.44 µM). It also gave an MIC [18] of 0.25 to 1 µg/mL (≈ 0.611 to 2.44 µM), an MIC50 [20] of 2 µg/mL (≈ 4.88 µM) and an MIC90 [20] of 8 µg/mL (≈ 19.5 µM). The MIC ([20]; read-out: MIC) was 0.12 to 16 µg/mL (≈ 0.293 to 39.1 µM), the MIC [21] was 2 µg/mL (≈ 4.88 µM) and the MIC50 [22] was 2 µg/mL (≈ 4.88 µM). It also gave an MIC90 [22] of 8 µg/mL (≈ 19.5 µM), an MIC ([22]; read-out: MIC) of 0.12 to 16 µg/mL (≈ 0.293 to 39.1 µM) and an MIC50 [23] of 2 µg/mL (≈ 4.88 µM). It also gave an MIC90 [23] of 8 µg/mL (≈ 19.5 µM) and an MIC ([23]; read-out: MIC) of 0.12 to 16 µg/mL (≈ 0.293 to 39.1 µM).
